KCC2 mod – modulates chloride dependent transport by human KCC2. Q9H2X9. KCC2 cells, thallium flux FluoZin-2 fluorescence. B-score of Tl+ flux slope (higher = more flux/activation; lower = inhibition) at 10 µM. 190,000 compounds, 2.2% hits. AID 1456;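 active means thallium flux slope and its plate-corrected score both differing from the plate sample mean at a set confidence after two filtering rounds, in either direction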;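 further: slope of fluorescence scaled to starting intensity during 10 to 20 s after thallium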
KCNQ1 act – potentiators or activators of human KCNQ1 potassium channel | P51787 | CHO-K1 KCNQ1, thallium flux FluxOR fluorescence; hits give high values | B-score at 10 µM | 310,000 compounds, 0.35% hits | AID 2648;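 active means fluorescence ratio B-score, a plate-corrected score, at least three library SD, with initial intensity B-score within 5 SD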
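Assay system: CHO-K1 cells stably expressing KCNQ1. Medium: assay buffer for compound exposure, DMSO matched across wells. Timing: 37 °C overnight plating, 90-min dark dye load, 20-min compound pretreatment. Signal: kinetic FluxOR fluorescence, 10 s baseline plus 110 s post-stimulus.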
KCNQ1 block – inhibitors of human KCNQ1 potassium channel; P51787; B-score at 10 µM; CHO-K1 KCNQ1, FluxOR thallium flux fluorescence; hits give high values; 310,000 compounds, 1.3% hits; AID 2642;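 active means compounds whose thallium flux B-score, printed positive for inhibition, exceeds three library SD while starting fluorescence stays within three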;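 further: channel opened by potassium depolarization with thallium stimulus after 20 min compound exposure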
hERG rescue – shields human hERG channel from block by proarrhythmic agents; Q12809; CHO-hERG, FluxOR thallium flux, dofetilide IC70 present; activation (rescue from dofetilide block), less the hit threshold, % at 10 µM; 310,000 compounds, 0.51% hits;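 active means activation above the mean of controls blocked by dofetilide plus 5 SD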;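 further: thallium influx through hERG after potassium depolarization seen as dye fluorescence rise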
KCNK9 block – blocks the human KCNK9 two-pore domain potassium channel; Q9NPC2; HEK293 KCNK9, FluxOR thallium flux fluorescence; hits give low values; B-score at 10 µM; 310,000 compounds, 1.2% hits; AID 488922;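 active means ratio B-score over 3 SD below the library mean, with starting fluorescence within 5 SD of its mean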;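 further: negative B-score means less thallium flux so channel inhibition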
KCNK3 block – human KCNK3 channel inhibition, primary screen | O14649 | CHO-KCNK3 thallium flux, FluxOR fluorescence; hits give low values | B-score at 10 µM | 340,000 compounds, 0.84% hits | AID 602410;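 active means B-score under library mean minus 4 SD, starting fluorescence ratio at most library mean plus 5 SD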;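 further: more negative B-score means stronger inhibition of thallium flux through KCNK3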
Target sequence (O14649 whole entry, looked up): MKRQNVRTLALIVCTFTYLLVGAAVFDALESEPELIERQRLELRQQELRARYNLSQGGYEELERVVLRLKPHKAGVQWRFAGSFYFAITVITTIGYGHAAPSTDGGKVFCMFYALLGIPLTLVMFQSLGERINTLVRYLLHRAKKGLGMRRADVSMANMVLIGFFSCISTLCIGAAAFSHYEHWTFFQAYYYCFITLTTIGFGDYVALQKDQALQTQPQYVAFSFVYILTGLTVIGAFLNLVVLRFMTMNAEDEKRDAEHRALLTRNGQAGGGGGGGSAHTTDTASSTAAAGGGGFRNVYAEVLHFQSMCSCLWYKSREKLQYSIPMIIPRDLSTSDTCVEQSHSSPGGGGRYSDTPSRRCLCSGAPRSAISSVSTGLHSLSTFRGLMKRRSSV
Large screens that a line does not name were inactive. This is a sample that favours compounds with a hit; in the whole collection about 4.1% have one here.

O=C(Nc1ccccc1-c1ccccc1)c1ccc(=O)[nH]n1	none (no result: KCC2 mod)
COC(=O)CCN(C(=O)c1ccc([N+](=O)[O-])cc1)c1ccccn1	KCNQ1 block 11
Cc1cc(C)cc(NC(=O)NCC2CCN(Cc3cc(C)ccc3C)CC2)c1	none (no result: KCC2 mod)
Cc1ccc2c(CSc3nc4ccccc4c(=O)n3CCCO)cc(=O)oc2c1	KCNK3 block -9.1 (no result: KCC2 mod, KCNQ1 act, KCNQ1 block, hERG rescue, KCNK9 block)
CC1CCc2nc3ccccc3c(C(=O)OCC(=O)NC3CCS(=O)(=O)C3)c2C1 (centres undefined)	none
O=C(Nc1nc(=O)c2ccccc2s1)c1ccccc1	KCC2 mod 42, KCNQ1 act 11
Cc1cc2nc3n(c2cc1C)CC1CC(C(=O)NCc2ccco2)N(C)C31 (centres undefined)	none
CCCCC(=O)Nc1ccc(NCc2ccc(C)s2)cc1	hERG rescue 8.6 (no result: KCC2 mod)
CCOc1cccc(=O)c2c(C)n(-c3ccc(C(=O)O)cc3)c(C)c12	hERG rescue 4.8 (no result: KCC2 mod)
FC(F)(F)c1cnc2c(c1)[nH]c(=S)n2-c1ccc(Cl)cc1	hERG rescue 5.5 (no result: KCC2 mod)
CC1=NN(c2ccccc2)C(=O)C1C(=O)c1cc([N+](=O)[O-])cc([N+](=O)[O-])c1 (centres undefined)	none
c1ccc(-c2nc(N3CCN(c4ccccc4)CC3)nc(-n3ccnc3)n2)cc1	KCNK9 block -7.1
CC(=O)Nc1ccc2nc(-c3cccn3C)[nH]c2c1	none (no result: KCC2 mod)
CCOC(=O)C1CCCN(C(=O)c2ccc(Cn3c(=S)[nH]c4cc(C(=O)OC)ccc4c3=O)cc2)C1 (centres undefined)	hERG rescue 6.6
Oc1ccc(Cl)cc1CNCc1ccc(Cl)cc1	none (no result: KCC2 mod, KCNQ1 act, KCNQ1 block, hERG rescue, KCNK9 block)
Cc1ccc(S(=O)(=O)NC(=O)c2ccc(Br)o2)c(C)c1	none
Cc1ccccc1OCCC(=O)OCC(=O)Nc1ccc(N2CCOCC2)cc1	none (no result: KCC2 mod)
CC(CCc1ccccc1)NC(=O)COc1cc(F)ccc1[N+](=O)[O-] (centres undefined)	KCNQ1 act 24
O=C(NCCCN1CCCC1=O)Nc1ccc(F)c(Cl)c1	KCNQ1 block 6
CC(=O)N1N=C(c2ccncc2)CC1c1ccccc1O (centres undefined)	none
COc1ccccc1NC(=O)CCN1C(=O)C2CC=CCC2C1=O (centres undefined)	none (no result: KCC2 mod)
O=C(NC12CC3CC(CC(C3)C1)C2)c1cc([N+](=O)[O-])ccc1N1CCOCC1	KCNQ1 block 7
COc1cccc(-c2nc(=S)c3c(o2)CCCC3)c1	none
Cc1ccc(/C=C2\SC(=S)N(NS(=O)(=O)c3ccc(C)cc3)C2=O)cc1	KCNQ1 act 27 (no result: KCC2 mod)
CC(=O)NCCOC(=O)Nc1sc(=S)n(C)c1C	KCNQ1 block 8
CCOC(=O)c1sc(=S)n(C)c1NC(=O)c1ccc(OC)cc1	none
COc1cc(NC(=O)c2cc(-c3cccnc3)nc3ccc(Br)cc23)cc(OC)c1	none
Nc1c(C(=O)N/N=C/c2ccc([N+](=O)[O-])cc2)sc2nnc(-c3ccccc3)c(-c3ccccc3)c12	none (no result: KCNK3 block)
O=C(Nc1cc(C(F)(F)F)ccc1Cl)C(Sc1ccccn1)c1ccccc1 (centres undefined)	KCNK9 block -8.1 (no result: KCC2 mod)
Cc1ccc(S(=O)(=O)N2CCOCC2)cc1NC(=O)COC(=O)c1cccnc1Cl	hERG rescue 35
COc1cc(S(=O)(=O)Nc2ccc(C)cc2)ccc1N=Cc1c(C)c(C#N)c(=O)n(C)c1O	none
O=C(O)CN1C(=O)c2cccc(Oc3ccc(Cl)cc3)c2C1=O	KCNK9 block -6.8
CCCCNS(=O)(=O)c1ccc2nc(SCC(N)=O)[nH]c2c1	none
CCCc1cc(-c2n[nH]c(=S)n2C(C)c2ccccc2)cs1 (centres undefined)	KCC2 mod 7.6
Cc1sc2nc(CN3CCOCC3)[nH]c(=S)c2c1C	KCC2 mod 73, KCNQ1 act 43, hERG rescue 52
Cc1ccc(C(=O)COC(=O)CNC(=O)Cc2ccccc2)cc1[N+](=O)[O-]	none
CCN(CC)S(=O)(=O)c1ccc(Cl)c(C(=O)Nc2ccc(Cl)cc2[N+](=O)[O-])c1	KCNK9 block -6.6
O=C(Cn1c(=O)c2c(ncn2Cc2ccccc2)n(Cc2ccccc2)c1=O)N1CCc2ccccc21	KCNQ1 act 7 (no result: KCC2 mod)
Cc1cc(C)cc(N(CC(=O)NC2CCC(C)CC2)S(=O)(=O)c2c(C)noc2C)c1 (centres undefined)	none (no result: KCNQ1 act, KCNQ1 block, hERG rescue, KCNK9 block)
